Converted amounts (≈) assume the structure as drawn.
Assays:
[1] = tested on: HSC-2; assay: Cytotoxicity against human HSC2 cells after 24 hrs by MTT assay; format: functional, cell-based; details: HSC-2, 24 h
In short: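 HSC-2 monolayers kept in DMEM with 10% heat-inactivated FBS at 37 °C, 5% CO2. Trypsinized cells plated, grown 24 h, PBS-washed, exposed 24 h with or without compound. After PBS wash, 0.2 mg/mL MTT in DMEM/10% FBS for 4 h; cells lysed in DMSO and absorbance taken as relative viable cell number. IC50 reported.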

[2] = tested on: HL-60; assay: Cytotoxicity against human HL60 cells after 72 hrs by MTT assay; format: functional, cell-based; details: HL-60, 72 h
In short: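 HL-60 leukemia cells seeded in 96-well plates, held 24 h at 37 °C in 5% CO2/air, then given sample in EtOH-H2O (1:1) to final 0.1-20 µg/mL; solvent alone for controls. Exposure 72 h, then MTT for 4 h at 37 °C; cells and formazan pelleted, formazan dissolved in DMSO, A550 read. Triplicate; IC50 = concentration cutting viable cell number by 50%.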

## COc1cc([C@@H]2c3cc4c(cc3[C@@H](O[C@@H]3O[C@@H]5CO[C@@H](C)O[C@H]5[C@H](O)[C@H]3O)[C@H]3COC(=O)[C@H]23)OCO4)cc(OC)c1O [ETOPOSIDE]
[1]
  IC50: 24.4 µg/mL (≈ 41.5 µM)
[2]
  IC50: 0.23 µg/mL (≈ 0.391 µM)

## CC(C)=CC[C@H](O)[C@@H](C)[C@H]1[C@@H](O[C@@H]2O[C@@H](C)[C@H](O)[C@@H](O)[C@H]2O)C[C@H]2[C@@H]3CC[C@H]4C[C@@H](O)C[C@@H](O[C@@H]5O[C@@H](C)[C@H](O)[C@@H](O)[C@H]5O)[C@]4(C)[C@H]3CC[C@]12C
[1]
  IC50: > 100 µg/mL
[2]
  IC50: > 10 µg/mL

## C[C@@H]1O[C@@H](O[C@H]2[C@H](O[C@@H]3C[C@H](O)CC4=CC[C@H]5[C@@H]6C[C@@H]7O[C@]8(C[C@H](O)[C@@H](C)CO8)[C@@H](C)[C@@H]7[C@@]6(C)CC[C@@H]5[C@]43C)OC[C@H](O)[C@@H]2O[C@@H]2OC[C@@H](O)[C@H](O)[C@H]2O)[C@H](O)[C@H](O)[C@H]1O
[1]
  IC50: > 100 µg/mL
[2]
  IC50: > 10 µg/mL

## CC(C)CC[C@H](O)[C@@H](C)[C@H]1[C@@H](O[C@@H]2O[C@@H](C)[C@H](O)[C@@H](O)[C@H]2O)C[C@H]2[C@@H]3CC=C4C[C@@H](O)C[C@@H](O[C@@H]5O[C@@H](C)[C@H](O)[C@@H](O)[C@H]5O)[C@]4(C)[C@H]3CC[C@]12C
[1]
  IC50: > 100 µg/mL
[2]
  IC50: > 10 µg/mL

## CC(=O)OC[C@H]1O[C@@H](O[C@H]2C[C@H]3[C@@H]4CC[C@H]5C[C@@H](O)C[C@@H](O[C@@H]6O[C@@H](C)[C@H](O)[C@@H](O)[C@H]6O)[C@]5(C)[C@H]4CC[C@]3(C)[C@H]2[C@H](C)[C@@H](O)CCC(C)C)[C@H](O)[C@@H](O)[C@@H]1O[C@@H]1OC[C@](O)(CO)[C@H]1O
[1]
  IC50: > 100 µg/mL
[2]
  IC50: > 10 µg/mL

## C[C@@H]1O[C@@H](O[C@H]2[C@H](O[C@@H]3C[C@H](O)CC4=CC[C@H]5[C@@H]6C[C@@H]7O[C@]8(C[C@H](O)[C@@H](C)CO8)[C@@H](C)[C@@H]7[C@@]6(C)CC[C@@H]5[C@]43C)OC[C@H](O)[C@@H]2O)[C@H](O)[C@H](O)[C@H]1O
[1]
  IC50: > 100 µg/mL
[2]
  IC50: 5.2 µg/mL (≈ 7.17 µM)

## C[C@@H]1CC[C@@]2(OC1)O[C@H]1C[C@H]3[C@@H]4CC=C5C[C@@H](O)C[C@@H](O[C@@H]6OC[C@H](O)[C@H](O[C@@H]7OC[C@@H](O)[C@H](O)[C@H]7O)[C@H]6O[C@@H]6O[C@@H](C)[C@H](O)[C@@H](O)[C@H]6O)[C@]5(C)[C@H]4CC[C@]3(C)[C@H]1[C@@H]2C
[1]
  IC50: 21.2 µg/mL (≈ 25.2 µM)
[2]
  IC50: 1.9 µg/mL (≈ 2.26 µM)

## COc1cc(C(=O)OC[C@H]2O[C@@H](O[C@@H]3C[C@H](O)C[C@@H]4CC[C@H]5[C@@H]6C[C@H](O[C@@H]7O[C@H](CO)[C@@H](O)[C@H](O)[C@H]7O)[C@H]([C@H](C)[C@@H](O)CC=C(C)C)[C@@]6(C)CC[C@@H]5[C@]43C)[C@H](O)[C@@H](O)[C@@H]2O)cc(OC)c1OC
[1]
  IC50: > 100 µg/mL
[2]
  IC50: > 10 µg/mL

## CC(=O)OC[C@H]1O[C@@H](O[C@H]2C[C@H]3[C@@H]4CC[C@H]5C[C@@H](O)C[C@@H](O[C@@H]6O[C@@H](C)[C@H](O)[C@@H](O)[C@H]6O)[C@]5(C)[C@H]4CC[C@]3(C)[C@H]2[C@H](C)[C@@H](O)CCC(C)C)[C@H](O)[C@@H](O)[C@@H]1O
[1]
  IC50: > 100 µg/mL
[2]
  IC50: 5.3 µg/mL (≈ 6.73 µM)

## CC(C)=CC[C@H](O)[C@@H](C)[C@H]1[C@@H](O[C@@H]2O[C@@H](C)[C@H](O)[C@@H](O)[C@H]2O)C[C@H]2[C@@H]3CC=C4C[C@@H](O)C[C@@H](O[C@@H]5O[C@@H](C)[C@H](O)[C@@H](O)[C@H]5O)[C@]4(C)[C@H]3CC[C@]12C
[1]
  IC50: > 100 µg/mL
[2]
  IC50: 5.1 µg/mL (≈ 7.04 µM)

## CC(C)CC[C@H](O)[C@@H](C)[C@H]1[C@@H](O[C@@H]2O[C@H](CO)[C@@H](O)[C@H](O)[C@H]2O)C[C@H]2[C@@H]3CC[C@H]4C[C@@H](O)C[C@@H](O[C@@H]5O[C@H](CO)[C@@H](O)[C@H](O)[C@H]5O)[C@]4(C)[C@H]3CC[C@]12C
[1]
  IC50: > 100 µg/mL
[2]
  IC50: > 10 µg/mL

## C[C@@H]1CC[C@@]2(OC1)O[C@H]1C[C@H]3[C@@H]4CC[C@H]5C[C@@H](O)C[C@@H](O[C@@H]6O[C@H](CO)[C@@H](O)[C@H](O)[C@H]6O)[C@]5(C)[C@H]4CC[C@]3(C)[C@H]1[C@@H]2C
[1]
  IC50: 34.6 µg/mL (≈ 58.2 µM)
[2]
  IC50: 1.6 µg/mL (≈ 2.69 µM)

## CC(C)CC[C@H](O)[C@@H](C)[C@H]1[C@@H](O[C@@H]2O[C@H](CO)[C@@H](O)[C@H](O)[C@H]2O)C[C@H]2[C@@H]3CC[C@H]4C[C@@H](O)C[C@@H](O[C@@H]5O[C@@H](C)[C@H](O)[C@@H](O)[C@H]5O)[C@]4(C)[C@H]3CC[C@]12C
[1]
  IC50: > 100 µg/mL
[2]
  IC50: > 10 µg/mL

## COc1cc(C(=O)OC[C@H]2O[C@@H](O[C@@H]3C[C@H](O)C[C@@H]4CC[C@H]5[C@@H]6C[C@H](O[C@@H]7O[C@H](CO)[C@@H](O)[C@H](O)[C@H]7O)[C@H]([C@H](C)[C@@H](O)CCC(C)C)[C@@]6(C)CC[C@@H]5[C@]43C)[C@H](O)[C@@H](O)[C@@H]2O)cc(OC)c1OC
[1]
  IC50: > 100 µg/mL
[2]
  IC50: 5 µg/mL (≈ 5.23 µM)

## C[C@@H]1CC[C@@]2(OC1)O[C@H]1C[C@H]3[C@@H]4CC=C5C[C@@H](O)C[C@@H](O[C@@H]6OC[C@H](O)[C@H](O)[C@H]6O[C@@H]6O[C@@H](C)[C@H](O)[C@@H](O)[C@H]6O)[C@]5(C)[C@H]4CC[C@]3(C)[C@H]1[C@@H]2C
[1]
  IC50: 19.9 µg/mL (≈ 28.1 µM)
[2]
  IC50: 2.2 µg/mL (≈ 3.1 µM)

From ChEMBL document CHEMBL1148921, “Steroidal glycosides from the bulbs of Ornithogalum thyrsoides” (J Nat Prod, 2004)
